Here are results for 13 compounds from PubChem BioAssay AID1483 (NMMLSC, 2009).

The list shows a part of the results. Values without a mark were called inactive. The source made the active and inactive calls.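 How the source made its calls: active means fluorescence beyond the plate control mean plus 3 SD, with a fluorescence-to-maximum score over 2 (cut at about 25 in these data); inactive means the rest.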

The assay can be described thus: green-channel fluorescence of compounds in CCRF-Adr cells – cell-based, 488/530 nm, flow cytometry, artefact control for ABC transporter inhibitor project, confirmation (AID 1483). The following applies: compound autofluorescence 488/530 nm, at 6.6 µM, hits give high values. The method in brief:
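Test system: drug-resistant CCRF-Adr cells; Quantity: 3 million cells per mL, final in well; Benchmarks: DMSO control wells; Incubation: 10 min rotation at 25 °C; Compound: single test compound dose, 6.6 µM final; Probe or stimulus: no JC-1 substrate added, compound fluorescence only; Technique: flow cytometry, median green fluorescence at 530 ± 20 nm.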
For `CCN1/C(=C/c2ccc3ccc(C)cc3[n+]2CC)Sc2ccccc21`, the fluorescence was 130 (active). Under `Cc1cccc2cc(CN(Cc3cccs3)C(c3nnnn3C3CCCC3)C(C)C)c(=O)[nH]c12` (stereo not drawn) stands -4.84; under `COc1ccc(C)cc1NC(=O)C(Sc1ccccc1)c1ccccc1` (stereo not drawn), -2.64; under `CCOCC(=O)Nc1sc2c(c1C(=O)OCC)CCCC2`, 0.31.

On to `O=C(Cc1c[nH]c2ccccc12)N/N=C/c1cccc(F)c1`, for which the fluorescence is 4.76. With `CCOC(=O)c1sc(NC(=O)CSc2nnc(-c3ccco3)o2)c(C(=O)OCC)c1C` the figure was 0.61; with `Cc1ccc(OCC(O)CN2CCN(CC(O)COc3ccc(C)cc3Cl)CC2)c(Cl)c1` (stereo not drawn), 22.4. Under `COc1cccc(NC(=O)c2ccc(Cn3cc([N+](=O)[O-])cn3)o2)c1` stands 5.61; under `COc1ccc(-n2c(C)cc(C(=O)COC(=O)c3cc(OC)c(OC)cc3NC(=O)c3cccs3)c2C)cc1`, 2.26. With `Cc1c(CCOC(=O)CC23CC4CC(CC(C)(C4)C2)C3)sc[n+]1Cc1ccc([N+](=O)[O-])cc1` the figure was -2.94; with `C=CCn1c(SCCOc2ccc(OC)cc2)nnc1C(NC(=O)c1ccc(OC)cc1)C(C)C` (stereo not drawn), 180 (active). As to `C/C(=N\Nc1ncc(Cl)cc1Cl)c1ccc(S(=O)(=O)NCc2ccco2)cc1`, the fluorescence was -2.49. Under `Cc1ccc(-n2c(SCC(=O)Nc3ncc(Cl)cc3Cl)nc3ccccc32)cc1` stands -0.64.
